According to ChEMBL document CHEMBL1123619, “Isothiourea derivatives of 6-phenyl-2,3,5,6-tetrahydroimidazo[2,1-b]thiazole with broad-spectrum anthelmintic activity” (J Med Chem, 1987):
The source made the active and inactive calls. The calls are words filed in the database; no cut-off is given here.

Experiments:
[1] = tested on: Heligmosomoides polygyrus; assay: Nematocidal activity against Nematospiroides dubius induced necropsy in mouse, oral administration 200 mg/kg; type: functional
How it was run: (§1)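 Seven-week-old female LACA mice infected orally with 100 N. dubius L3 larvae; single gavage dose given at day 10 of infection, groups of four mice; necropsy 4 days later; percent activity from worm burdens of treated versus untreated groups.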

[2] = tested on: Fasciola hepatica; assay: Anthelmintic activity against adult liver fluke (Fasciola hepatica) in sheep following 30 mg/kg p.o.; type: functional; conditions: route oral
How it was run: (§2)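 Sheep dosed with a single oral dose. Fecal fluke egg output monitored after treatment. Animals necropsied only if the fecal egg count fell. Postmortem Fasciola hepatica burdens compared with untreated control sheep (mean of 10 controls). Single animals per test unless otherwise indicated, with group size given in parentheses. I denotes no effect on fecal fluke egg output.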

[3] = tested on: Ovis aries; assay: Anthelmintic activity against adult liver fluke (Fasciola hepatica) in sheep, after peroral administration of 20 mg/kg was determined; I means no effect on sheep fecal fluke egg output; type: functional, organism-based; set-up: dose 20 mg/kg; conditions: at 20 mg/kg; how it was run: as §2
[4] = tested on: Ovis aries; assay: Anthelmintic activity against adult liver fluke (Fasciola hepatica) in sheep, after peroral administration of 30 mg/kg was determined; I means no effect on sheep fecal fluke egg output; type: functional, organism-based; set-up: dose 30 mg/kg; conditions: at 30 mg/kg; how it was run: as §2
[5] = tested on: Ovis aries; assay: Anthelmintic activity against adult liver fluke (Fasciola hepatica) in sheep, after peroral administration of 30 mg/kg; I means no effect on sheep fecal fluke egg output; type: functional, organism-based; set-up: dose 30 mg/kg; conditions: at 30 mg/kg; how it was run: as §2
[6] = tested on: Mus musculus; assay: Nematocidal activity against Nematospiroides dubius induced necropsy in mouse, after oral administration of 100 mg/kg; type: functional; how it was run: as §1
[7] = tested on: Ovis aries; assay: Anthelmintic activity against adult liver fluke (Fasciola hepatica) in sheep, after peroral administration of 15 mg/kg was determined; type: functional; conditions: route oral; how it was run: as §2
[8] = tested on: Ovis aries; assay: Anthelmintic activity against adult liver fluke (Fasciola hepatica) in sheep, after peroral administration of 20 mg/kg was determined; type: functional; conditions: route oral; how it was run: as §2
[9] = tested on: Ovis aries; assay: Anthelmintic activity against adult fecal fluke egg output in sheep, after peroral administration of 30 mg/kg; I means no effect on sheep fecal fluke egg output; type: functional, organism-based; set-up: dose 30 mg/kg; conditions: at 30 mg/kg; how it was run: as §2
[10] = tested on: Mus musculus; assay: Nematocidal activity against Nematospiroides dubius induced necropsy in mouse, after oral administration of 12.5 mg/kg of the compound; type: functional
How it was run: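 Female LACA mice (7 weeks) infected orally with 100 N. dubius L3 larvae; single oral dose as solution in PEG 400 on infection day 10, four mice per group; necropsied 4 days later; percent activity by comparing treated and untreated worm burdens.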

[11] = tested on: Mus musculus; assay: Nematocidal activity against Nematospiroides dubius induced necropsy in mouse, after oral administration of 25 mg/kg of the compound; type: functional; how it was run: as §1
[12] = tested on: Mus musculus; assay: Nematocidal activity against Nematospiroides dubius induced necropsy in mouse, after oral administration of 50 mg/kg of the compound; type: functional; how it was run: as §1
[13] = tested on: Ovis aries; assay: Anthelmintic activity against adult liver fluke (Fasciola hepatica) in sheep, after peroral administration of 10 mg/kg was determined; type: functional; conditions: route oral; how it was run: as §2
[14] = tested on: Ovis aries; assay: Anthelmintic activity against adult liver fluke (Fasciola hepatica) in sheep, after peroral administration of 5 mg/kg was determined; type: functional; conditions: route oral; how it was run: as §2
[15] = tested on: Ovis aries; assay: Anthelmintic activity against adult liver fluke (Fasciola hepatica) in sheep, after peroral administration of 7.5 mg/kg was determined; type: functional; conditions: route oral; how it was run: as §2
[16] = tested on: Mus musculus; assay: Nematocidal against Nematospiroides dubius in mouse was determined at 1 mg/kg peroral dose of compound; type: functional; conditions: route oral; how it was run: as §1
[17] = tested on: Mus musculus; assay: Nematocidal against Nematospiroides dubius in mouse was determined at 5 mg/kg peroral dose of compound; type: functional; conditions: route oral; how it was run: as §1
[18] = tested on: Mus musculus; assay: Nematocidal against Nematospiroides dubius in mouse was determined at 0.5 mg/kg peroral dose of compound; type: functional; conditions: route oral; how it was run: as §1
[19] = tested on: Mus musculus; assay: Nematocidal against Nematospiroides dubius in mouse was determined at 50 mg/kg peroral dose of compound; all animals died at this dose; type: functional, organism-based; set-up: dose 50 mg/kg; how it was run: as §1
[20] = tested on: Ovis aries; assay: Toxic activity expressed as the percentage against liver fluke in the sheep at 15 mg/kg peroral administration of dose; type: ADME, organism-based; set-up: dose 15 mg/kg, route oral; conditions: in vivo, po
How it was run: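 Fasciola hepatica in sheep, controlled test; animals necropsied only when fecal egg count fell; postmortem fluke burdens compared with untreated control sheep (10 controls).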

[21] = tested on: Ovis aries; assay: Toxic activity expressed as the percentage against liver fluke in the sheep at 30 mg/kg peroral administration of dose; lethal; type: ADME, organism-based; set-up: dose 30 mg/kg, route oral; conditions: in vivo, po
[22] = tested on: Ovis aries; assay: Anthelmintic activity against adult liver fluke (Fasciola hepatica) in sheep, after peroral administration of 30 mg/kg was determined. Value in parentheses indicate number of animals used; type: functional; conditions: route oral; how it was run: as §2
[23] = tested on: Ovis aries; assay: Anthelmintic activity against adult liver fluke (Fasciola hepatica) in sheep, after peroral administration of 20 mg/kg; I means no effect on sheep fecal fluke egg output; type: functional, organism-based; set-up: dose 20 mg/kg; conditions: at 20 mg/kg; how it was run: as §2
[24] = tested on: Ovis aries; assay: Anthelmintic activity against adult liver fluke (Fasciola hepatica) in 3 sheep, after peroral administration of 30 mg/kg was determined. Value in parentheses indicate number of animals used; type: functional; conditions: route oral; how it was run: as §2
[25] = tested on: Ovis aries; assay: Anthelmintic activity against adult liver fluke (Fasciola hepatica) in 2 sheep, after peroral administration of 30 mg/kg was determined. Value in parentheses indicate number of animals used; type: functional; conditions: route oral; how it was run: as §2
[26] = tested on: Mus musculus; assay: Nematocidal activity against Nematospiroides dubius induced necropsy in mouse, after oral administration of 100 mg/kg of the compound; type: functional; how it was run: as §1
[27] = tested on: Ovis aries; assay: Anthelmintic activity against adult liver fluke (Fasciola hepatica) in 2 sheep, after peroral administration of 30 mg/kg was determined.; type: functional; conditions: route oral; how it was run: as §2

SMILES	Reduction [1] [%]	Activity [2] [%]	Reduction [6] [%]	also measured
CCOC(=O)c1ccc(N/C(=N/c2cccc(C3CN4CCSC4=N3)c2)SC)cc1 (stereo not given)	74	97	–	Activity [3]: inactive
CCCCCCCCS/C(=N\c1cccc(C2CN3CCSC3=N2)c1)Nc1ccccc1 (stereo not given)	0	–	–	Activity [4]: inactive
CS/C(=N\c1cccc(C2CN3CCSC3=N2)c1)Nc1ccc(C)c(C)c1 (stereo not given)	0	85	–	–
CCCCCCN/C(=N/c1cccc(C2CN3CCSC3=N2)c1)SC (stereo not given)	52	–	–	Activity [5]: inactive
CS/C(=N\c1ccccc1)N(C)c1cccc(C2CN3CCSC3=N2)c1 (stereo not given)	0	–	–	Activity [4]: inactive
CS/C(=N\c1cccc(C2CN3CCSC3=N2)c1)Nc1ccc(Cl)c(Cl)c1 (stereo not given)	0	63	0	–
c1ccc(CS/C(=N\c2cccc(C3CN4CCSC4=N3)c2)Nc2ccccc2)cc1 (stereo not given)	0	–	–	Activity [4]: inactive
CS/C(=N\c1cccc(C2CN3CCSC3=N2)c1)Nc1ccc(C)cc1 (stereo not given)	0	91	–	–
CS/C(=N\c1cccc(C2CN3CCSC3=N2)c1)Nc1ccc([S+](C)[O-])cc1 (stereo not given)	97	100	33	Activity [7]: 14%; Activity [8]: 66%
CS/C(=N\c1cccc(C2CN3CCSC3=N2)c1)Nc1ccc(Cl)cc1 (stereo not given)	88	100	0	–
CCCS/C(=N\c1cccc(C2CN3CCSC3=N2)c1)Nc1ccccc1 (stereo not given)	64	–	–	Activity [9]: inactive
CS/C(=N\c1cccc([C@H]2CN3CCSC3=N2)c1)Nc1ccc(C#N)cc1	100	–	100	Reduction [10]: 66%; Reduction [11]: 99.9%; Reduction [12]: 100%; Activity [13]: 100%; Activity [14]: 85%; Activity [15]: 91%
c1ccc(C2CN3CCSC3=N2)cc1 (stereo not given) [TETRAMISOLE]	–	–	–	Reduction [16]: 43%; Reduction [17]: 57%
CS/C(=N\c1cccc(C2CN3CCSC3=N2)c1)Nc1ccccc1C#N (stereo not given)	0	–	–	Activity [4]: inactive
CS/C(=N\c1cccc(C2CN3CCSC3=N2)c1)Nc1cccc(Br)c1 (stereo not given)	79	100	56	Activity [7]: 77%; Activity [8]: 100%
CS/C(=N\c1cccc(C2CN3CCSC3=N2)c1)Nc1cccc([N+](=O)[O-])c1 (stereo not given)	95	91	95	Activity [7]: 100%
CCCCS/C(=N\c1cccc(C2CN3CCSC3=N2)c1)Nc1ccccc1 (stereo not given)	0	–	–	Activity [4]: inactive

SMILES	Reduction [1] [%]	Activity [2] [%]	Reduction [6] [%]	also measured
CS/C(=N\c1cccc(C2CN3CCSC3=N2)c1)Nc1ccccc1Cl (stereo not given)	23	–	–	Activity [5]: inactive
Nc1cccc(C2CN3CCSC3=N2)c1 (stereo not given)	–	–	–	Reduction [18]: 43%; Reduction [16]: 99%; Reduction [19]: all animals died at this dose; Reduction [17]: 100%; Activity [20]: 0%; Activity [21]: lethal
CS/C(=N\c1cccc(C2CN3CCSC3=N2)c1)Nc1ccc([N+](=O)[O-])cc1 (stereo not given)	100	–	100	Reduction [12]: 95%; Activity [8]: 85%; Activity [22]: 94%
CS/C(=N\c1cccc(C2CN3CCSC3=N2)c1)Nc1ccc(C(F)(F)F)cc1 (stereo not given)	74	100	–	Activity [7]: 100%
CS/C(=N\c1cccc(C2CN3CCSC3=N2)c1)NC1CCCCC1 (stereo not given)	15	–	–	Activity [5]: inactive
CS/C(=N\c1cccc(C2CN3CCSC3=N2)c1)Nc1cccc(Cl)c1 (stereo not given)	99	91	87	Activity [23]: inactive
CC(C)S/C(=N\c1cccc(C2CN3CCSC3=N2)c1)Nc1ccccc1 (stereo not given)	0	–	–	Activity [4]: inactive
CS/C(=N\c1cccc(C2CN3CCSC3=N2)c1)Nc1cccc(C#N)c1 (stereo not given)	100	–	54	Activity [7]: 63%; Activity [8]: 100%; Activity [24]: 100%
CCS/C(=N\c1cccc(C2CN3CCSC3=N2)c1)Nc1ccccc1 (stereo not given)	92	97	–	Activity [23]: inactive
CS/C(=N\c1cccc(C2CN3CCSC3=N2)c1)Nc1cccc(F)c1 (stereo not given)	100	66	100	Reduction [12]: 64%
CS/C(=N\c1cccc(C2CN3CCSC3=N2)c1)Nc1ccc(F)cc1 (stereo not given)	100	60	0	–
COc1ccc(N/C(=N/c2cccc(C3CN4CCSC4=N3)c2)SC)cc1 (stereo not given)	0	–	–	Activity [5]: inactive
CS/C(=N\c1cccc(C2CN3CCSC3=N2)c1)Nc1ccc(C(C)=O)cc1 (stereo not given)	100	100	93	Activity [7]: 100%
CS/C(=N\c1cccc(C2CN3CCSC3=N2)c1)Nc1ccc(SC)cc1 (stereo not given)	95	–	30	Activity [7]: 71%; Activity [8]: 80%; Activity [25]: 100%
CS/C(=N\c1cccc(C2CN3CCSC3=N2)c1)Nc1ccc(Br)cc1 (stereo not given)	73	94	0	Activity [8]: 100%
CS/C(=N\c1cccc(C2CN3CCSC3=N2)c1)Nc1ccccc1 (stereo not given)	99	–	–	Activity [26]: 38%; Activity [12]: 0%; Activity [27]: 94%
CS/C(=N\c1cccc(C2CN3CCSC3=N2)c1)Nc1ccc(S(C)(=O)=O)cc1 (stereo not given)	100	–	94	Reduction [12]: 41%; Activity [7]: 74%; Activity [8]: 89%; Activity [27]: 100%
